Assay results from ChEMBL document CHEMBL4819034, “Tricyclic-Carbocyclic RORγt Inverse Agonists-Discovery of BMS-986313” (J Med Chem, 2021).
pEC50, pIC50: −log10 of the molar value.

Legend:
Mus musculus [1] = assay: Protection against recombinant human IL23-induced acanthosis C57BL/6 mouse model assessed as reduction in IL-17F mRNA levels at 6 mg/kg, po BID BID for 10 days by qRT-PCR analysis relative to control; format: functional; design: scale not given: the % may be the effect or the level left; conditions: time 10 day
In short: (§1)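 In the IL-23 ear-injection model in C57BL/6 mice with BID oral dosing, ear tissue was collected from all animals at study end on day 10. IL-17A and IL-17F mRNA expression was quantified by qPCR and compared with the placebo arm.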

Mus musculus [2] = assay: Protection against imiquimod-induced C57BL/6 mouse model of psoriasis assessed as inhibition of skin thickening at 20 mg/kg, po BID for 7 days and measured every day for 8 days relative to control; format: functional; conditions: C57BL/6, po, 168 h, time 7 day
[3] = Half life in rat liver microsomes; format: ADME, Microsome
In short: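 Liver microsome half-life (min) measured in human, mouse, rat, dog and cyno liver microsomes.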

[4] = Cmax in cynomolgus monkey at 2 mg/kg, po; format: ADME, organism-based, Macaca fascicularis; design: route oral, dose 2 mg/kg; conditions: in vivo
In short: (§2)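 Single-dose PK, IV and PO. Doses: mouse and rat 2 mg/kg IV / 4 mg/kg PO; dog and cyno 1 mg/kg IV, with 1 or 2 mg/kg PO.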

[5] = molecular target: Voltage-gated inwardly rectifying potassium channel KCNH2 (Homo sapiens, UniProt Q12809); assay: Inhibition of human ERG by patch-clamp assay
Chain of Voltage-gated inwardly rectifying potassium channel KCNH2 (Q12809 whole entry, the tested form may be a part): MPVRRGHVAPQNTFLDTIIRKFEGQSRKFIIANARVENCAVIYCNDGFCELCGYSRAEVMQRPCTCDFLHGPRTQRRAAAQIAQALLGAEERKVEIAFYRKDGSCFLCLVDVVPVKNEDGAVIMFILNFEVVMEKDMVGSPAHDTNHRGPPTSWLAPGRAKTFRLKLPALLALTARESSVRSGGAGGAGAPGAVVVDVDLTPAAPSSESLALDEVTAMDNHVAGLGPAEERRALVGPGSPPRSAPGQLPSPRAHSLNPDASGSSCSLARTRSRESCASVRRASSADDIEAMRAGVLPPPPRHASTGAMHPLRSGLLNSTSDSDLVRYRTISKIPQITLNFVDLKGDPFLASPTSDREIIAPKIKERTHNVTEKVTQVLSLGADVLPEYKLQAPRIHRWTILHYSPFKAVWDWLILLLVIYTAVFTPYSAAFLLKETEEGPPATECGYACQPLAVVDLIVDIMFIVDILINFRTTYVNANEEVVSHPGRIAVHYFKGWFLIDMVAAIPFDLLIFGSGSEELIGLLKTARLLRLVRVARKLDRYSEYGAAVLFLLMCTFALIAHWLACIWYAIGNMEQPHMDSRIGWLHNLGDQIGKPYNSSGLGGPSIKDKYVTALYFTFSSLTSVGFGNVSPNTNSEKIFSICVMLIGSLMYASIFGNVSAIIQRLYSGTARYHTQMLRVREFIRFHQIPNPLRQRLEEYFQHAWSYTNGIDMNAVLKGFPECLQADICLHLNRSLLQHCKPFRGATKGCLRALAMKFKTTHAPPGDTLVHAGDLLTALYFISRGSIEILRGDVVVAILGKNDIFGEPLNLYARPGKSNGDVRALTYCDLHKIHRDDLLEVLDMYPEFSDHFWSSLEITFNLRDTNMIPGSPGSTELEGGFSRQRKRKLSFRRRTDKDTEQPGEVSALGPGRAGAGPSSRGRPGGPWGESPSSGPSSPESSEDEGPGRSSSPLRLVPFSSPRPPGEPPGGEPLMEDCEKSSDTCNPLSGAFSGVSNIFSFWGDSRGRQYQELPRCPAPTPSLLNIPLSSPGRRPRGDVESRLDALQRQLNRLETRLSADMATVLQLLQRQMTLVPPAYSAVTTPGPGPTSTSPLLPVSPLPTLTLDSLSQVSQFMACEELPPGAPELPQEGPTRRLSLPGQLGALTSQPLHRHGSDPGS

[6] = molecular target: T1, Nuclear receptor ROR-beta (Homo sapiens, UniProt Q92753); assay: Inverse agonist activity at Gal4-fused RORbeta (unknown origin)
T1 sequence (Q92753 whole entry): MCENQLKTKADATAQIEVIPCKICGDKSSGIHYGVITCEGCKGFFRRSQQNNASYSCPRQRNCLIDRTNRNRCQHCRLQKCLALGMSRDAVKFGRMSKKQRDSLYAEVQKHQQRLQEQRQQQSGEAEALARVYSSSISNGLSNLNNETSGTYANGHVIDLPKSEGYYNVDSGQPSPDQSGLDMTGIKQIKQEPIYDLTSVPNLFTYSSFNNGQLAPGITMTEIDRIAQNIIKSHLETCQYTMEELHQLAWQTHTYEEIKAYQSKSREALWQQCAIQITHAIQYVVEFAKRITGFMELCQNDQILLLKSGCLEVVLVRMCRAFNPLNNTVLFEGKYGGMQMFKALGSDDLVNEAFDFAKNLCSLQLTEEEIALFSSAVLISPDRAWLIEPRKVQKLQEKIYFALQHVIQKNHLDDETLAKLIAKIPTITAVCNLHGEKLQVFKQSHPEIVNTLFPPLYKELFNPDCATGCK

[7] = Oral bioavailability in cynomolgus monkey at 2 mg/kg; format: ADME, organism-based, Macaca fascicularis; conditions: in vivo; in short: as §2
Cytochrome P450 2C9 = Cytochrome P450 2C9 (Homo sapiens, UniProt P11712); assay: Inhibition of CYP2C9 (unknown origin); format: ADME
Chain of Cytochrome P450 2C9 (P11712 whole entry): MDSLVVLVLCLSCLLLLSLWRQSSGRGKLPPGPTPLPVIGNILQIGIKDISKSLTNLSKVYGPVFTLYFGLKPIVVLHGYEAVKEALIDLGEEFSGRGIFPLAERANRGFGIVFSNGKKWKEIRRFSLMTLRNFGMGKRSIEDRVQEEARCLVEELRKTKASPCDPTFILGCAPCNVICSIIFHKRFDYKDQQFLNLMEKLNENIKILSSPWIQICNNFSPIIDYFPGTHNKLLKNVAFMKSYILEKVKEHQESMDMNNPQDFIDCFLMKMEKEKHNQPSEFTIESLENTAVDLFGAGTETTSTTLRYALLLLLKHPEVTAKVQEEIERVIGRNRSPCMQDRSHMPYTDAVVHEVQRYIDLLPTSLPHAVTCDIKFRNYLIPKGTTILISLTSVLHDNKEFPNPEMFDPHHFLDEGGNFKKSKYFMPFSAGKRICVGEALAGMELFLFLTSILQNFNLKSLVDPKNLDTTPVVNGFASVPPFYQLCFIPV

Mus musculus [8] = assay: Protection against recombinant human IL23-induced acanthosis C57BL/6 mouse model assessed as inhibition of ear thickening at 15 mg/kg, po BID for 10 days and measured every other day relative to control; format: functional; conditions: C57BL/6, po, 240 h, time 10 day
In short: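 IL-23 ear-injection acanthosis model in C57BL/6 mice with BID oral dosing. Ear thickness % change was recorded every other day, before each next injection, from a day 0 baseline. Inhibition of ear thickening was calculated against the placebo arm from the area under the curve over the study duration.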

Mus musculus [9] = assay: Protection against imiquimod-induced C57BL/6 mouse model of psoriasis assessed as reduction in IL-17F mRNA levels at 20 mg/kg, po BID for 7 days by RT-PCR analysis relative to control; format: functional; design: scale not given: the % may be the effect or the level left; conditions: time 7 day
Mus musculus [10] = assay: Protection against recombinant human IL23-induced acanthosis C57BL/6 mouse model assessed as reduction in IL-17F mRNA levels at 15 mg/kg, po BID BID for 10 days by qRT-PCR analysis relative to control; format: functional; design: scale not given: the % may be the effect or the level left; conditions: time 10 day; in short: as §1
Mus musculus [11] = assay: Protection against recombinant human IL23-induced acanthosis C57BL/6 mouse model assessed as reduction in IL-17A mRNA levels at 3 mg/kg, po BID BID for 10 days by qRT-PCR analysis relative to control; format: functional; design: scale not given: the % may be the effect or the level left; conditions: time 10 day; in short: as §1
[12] = Cmax in mouse at 4 mg/kg, po; format: ADME, organism-based; design: route oral, dose 4 mg/kg; conditions: in vivo; in short: as §2
[13] = Oral bioavailability in rat at 4 mg/kg; format: ADME, organism-based; conditions: in vivo; in short: as §2
[14] = molecular target: T2, Oxysterols receptor LXR-alpha (Homo sapiens, UniProt Q13133); assay: Inverse agonist activity at LXRalpha (unknown origin)
T2 sequence (Q13133 whole entry): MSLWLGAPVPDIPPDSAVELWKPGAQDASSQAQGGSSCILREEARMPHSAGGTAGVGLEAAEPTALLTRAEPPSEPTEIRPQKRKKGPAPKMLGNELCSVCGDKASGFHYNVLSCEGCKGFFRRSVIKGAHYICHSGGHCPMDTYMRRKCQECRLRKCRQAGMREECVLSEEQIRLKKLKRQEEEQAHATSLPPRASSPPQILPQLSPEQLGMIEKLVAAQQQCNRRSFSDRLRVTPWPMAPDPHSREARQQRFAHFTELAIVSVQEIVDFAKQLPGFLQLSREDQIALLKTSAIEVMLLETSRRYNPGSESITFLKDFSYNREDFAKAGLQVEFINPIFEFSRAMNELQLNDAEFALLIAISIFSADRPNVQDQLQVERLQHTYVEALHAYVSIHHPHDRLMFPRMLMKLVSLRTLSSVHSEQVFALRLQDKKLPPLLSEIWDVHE

[15] = Clearance in cynomolgus monkey at 1 mg/kg, iv; format: ADME, organism-based, Macaca fascicularis; conditions: in vivo; in short: as §2
Mus musculus [16] = assay: Protection against imiquimod-induced C57BL/6 mouse model of psoriasis assessed as reduction in IL-17F mRNA levels at 10 mg/kg, po BID for 7 days by RT-PCR analysis relative to control; format: functional; design: scale not given: the % may be the effect or the level left; conditions: time 7 day
[17] = AUC (0 to 24 hrs) in rat at 4 mg/kg, po; format: ADME, organism-based; design: time < 24 hr, route oral, dose 4 mg/kg; conditions: in vivo
[18] = Metabolic stability in human liver microsomes assessed as parent compound remaining; format: ADME, Microsome
In short: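 Test compound at 0.5 μM initial concentration incubated with human, mouse or rat liver microsomes (protein 1 mg/mL). Metabolic stability reported as percent of parent compound remaining after incubation.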

[19] = Volume of distribution at steady state in dog at 1 mg/kg, iv; format: ADME, organism-based, Canis lupus familiaris; conditions: in vivo, read-out: Vdss
In short: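 Single intravenous dose: mouse and rat 2 mg/kg, dog and cynomolgus 1 mg/kg. Steady-state volume of distribution was derived from the IV arm. Values are means from three or more animals.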

- half-life [3]: 2 h
- Cmax [4]: 1100 nM
- pEC50 [6]: < 5.00
- bioavailability [7]: 75%
- pIC50 (Cytochrome P450 2C9): 4.92
- Cmax [12]: 2200 nM
- bioavailability [13]: 65%
- pEC50 [14]: < 5.30
- clearance [15]: 2.7 mL/min/kg
- AUC(0-t) at 24 h [17]: 17 µM·h
- Stabilty [18]: 100%
- Vd [19]: 3.2 L/kg
Structure (SMILES): CC(C)(O)C(=O)N[C@@H]1CC[C@@]2(S(=O)(=O)c3ccc(F)cc3)c3ccc(C(F)(C(F)(F)F)C(F)(F)F)cc3CC[C@@H]12
- Activity (Mus musculus [1]): 87.3%
- inhibition in vivo at 20 mg/kg (Mus musculus [2]): 57.7%
- pIC50 [5]: 4.72
- inhibition in vivo at 15 mg/kg (Mus musculus [8]): 66.8%
- Activity (Mus musculus [9]): 97.9%
- Activity (Mus musculus [10]): 79.6%
- Activity (Mus musculus [11]): 2.7%
- Activity (Mus musculus [16]): 89.7%
